{"data": "Measured values collected from several papers", "note": "Lines come from different studies, so protocols differ."}
{"SMILES": "Cc1cc(S(=O)(=O)N[C@H]2CC[C@H](CN3CCN(c4cccc(NC5CCC(=O)NC5=O)c4)CC3)CC2)ccc1Nc1ncc(C(F)(F)F)c(N2CCC[C@](C)(O)C2)n1 (stereo partly shown)", "tested on": "MDCK", "test system": "Caco-2", "conditions": "1 µM, 2 h, pH 7.4", "endpoint": "Papp A→B", "result": "2.9 ×10⁻⁶ cm/s"}
{"SMILES": "COc1ccc(C2CC(c3ccc(NC(=O)CN4CCN(c5ccc(Cl)cc5)CC4)cc3)=NN2C(C)=O)cc1 (stereo not shown)", "tested on": "MCF-10A", "test": "cell growth or viability, MTT", "conditions": "50 µM, 96 h", "endpoint": "viability", "result": "86%"}
{"SMILES": "O=c1c2ccc(Oc3ccccc3OC(F)(F)F)cc2[nH]c2cc(Cl)cc(F)c12", "test": "metabolic stability", "test system": "mouse, liver microsomes", "conditions": "1 µM, pH 7.4", "endpoint": "half-life", "result": "43.4 min"}
{"SMILES": "Cc1cc(S(=O)(=O)N[C@H]2CC[C@H](N3CCN(CC4CCN(c5cccc6c5n(C)c(=O)n6C5CCC(=O)NC5=O)CC4)CC3)CC2)ccc1Nc1ncc(C(F)(F)F)c(N2CCC[C@](C)(O)C2)n1 (stereo partly shown)", "tested on": "MDCK", "test system": "Caco-2", "conditions": "1 µM, 2 h, pH 7.4", "endpoint": "Papp A→B", "result": "0.7 ×10⁻⁶ cm/s"}
{"SMILES": "COc1ccc(N2CCN(CC(=O)Nc3ccc(C(=O)C=Cc4ccco4)cc3)CC2)cc1", "tested on": "MCF-10A", "test": "cell growth or viability, MTT", "conditions": "50 µM, 96 h", "endpoint": "viability", "result": "82%"}
{"SMILES": "O=C(O)COc1cccc(-c2nc(Nc3ccc4[nH]ncc4c3)c3ccccc3n2)c1", "tested on": "Solute carrier family 22 member 6 (SLC22A6, Homo sapiens, UniProt Q4U2R8)", "test": "transporter uptake, inhibitor, radiometric", "endpoint": "IC50", "result": "> 500 µM"}
{"SMILES": "O=c1c2ccc(OCc3cccc(OC(F)(F)F)c3)cc2[nH]c2ccc(Cl)c(F)c12", "test": "metabolic stability", "test system": "mouse, liver microsomes", "conditions": "1 µM, pH 7.4", "endpoint": "half-life", "result": "> 60 min"}
{"SMILES": "Cc1cc(S(=O)(=O)NC2CC(N3CCN(CC4CCN(c5ccc6c(c5F)n(C)c(=O)n6C5CCC(=O)NC5=O)CC4)CC3)C2)ccc1Nc1ncc(C(F)(F)F)c(N2CCCC(C)(O)C2)n1 (stereo not shown)", "tested on": "MDCK", "test system": "Caco-2", "conditions": "1 µM, 2 h, pH 7.4", "endpoint": "Papp A→B", "result": "1.9 ×10⁻⁶ cm/s"}
{"SMILES": "COc1ccc(N2CCN(CC(=O)Nc3ccc(C(=O)C=Cc4ccc(C)cc4)cc3)CC2)cc1", "tested on": "MCF-10A", "test": "cell growth or viability, MTT", "conditions": "50 µM, 96 h", "endpoint": "viability", "result": "90%"}
{"SMILES": "O=c1c2c([nH]c3cc(Oc4cccc(OC(F)(F)F)c4)ccc13)CCCC2", "test": "metabolic stability", "test system": "mouse, liver microsomes", "conditions": "1 µM, pH 7.4", "endpoint": "half-life", "result": "> 60 min"}
{"SMILES": "Cc1cc(S(=O)(=O)N[C@]2(C)C[C@@H](N3CCN(CC4CCN(c5ccc6c(c5F)n(C)c(=O)n6C5CCC(=O)NC5=O)CC4)CC3)C2)ccc1Nc1ncc(C(F)(F)F)c(N2CCC[C@](C)(O)C2)n1 (stereo partly shown)", "tested on": "MDCK", "test system": "Caco-2", "conditions": "1 µM, 2 h, pH 7.4", "endpoint": "Papp A→B", "result": "1.5 ×10⁻⁶ cm/s"}
{"SMILES": "COc1nc(-c2cccc(-c3ccccc3)c2C)ccc1CNCCNC(=O)CCCCCCCCCCC(=O)N1CCN(CCNC(=O)c2cc3c(=O)n4cccc(C)c4nc3n(CCc3cccs3)c2=N)CC1", "test system": "male Sprague-Dawley rat, plasma", "conditions": "oral, 40 mg/kg", "endpoint": "half-life", "result": "408 min"}
{"SMILES": "CN(C)CCOc1ccc2c(=O)c3c([nH]c2c1)CCCC3", "test": "metabolic stability", "test system": "mouse, liver microsomes", "conditions": "1 µM, pH 7.4", "endpoint": "half-life", "result": "34.3 min"}
{"SMILES": "C[C@H]1Oc2cc(cnc2N)-c2c(nn(C)c2C#N)CN(C)C(=O)c2ccc(F)cc21", "test system": "male Sprague-Dawley rat, brain", "conditions": "oral, 10 mg/kg, 24 h, single dose", "endpoint": "concentration", "result": "16.4 ng/g"}
{"SMILES": "O=C(CN1CCN(c2ccc(Cl)cc2)CC1)Nc1ccc(C(=O)C=Cc2ccccc2)cc1", "tested on": "MCF-10A", "test": "cell growth or viability, MTT", "conditions": "50 µM, 96 h", "endpoint": "viability", "result": "85%"}
{"SMILES": "O=c1c2ccc(OCc3cccc(C(F)(F)F)c3)cc2[nH]c2ccc(Cl)c(F)c12", "test": "metabolic stability", "test system": "mouse, liver microsomes", "conditions": "1 µM, pH 7.4", "endpoint": "half-life", "result": "> 60 min"}
{"SMILES": "Cc1ccc(-c2nn(-c3ccccc3)cc2C=Nc2c(N)nc(S)nc2O)cc1", "tested on": "MCF-10A", "test": "cell growth or viability", "conditions": "48 h", "endpoint": "CC50", "result": "> 20 µM"}
{"SMILES": "O=c1c2cc(F)c(Oc3ccc(OC(F)(F)F)cc3)cc2[nH]c2cc(Cl)cc(F)c12", "test": "metabolic stability", "test system": "mouse, liver microsomes", "conditions": "1 µM, pH 7.4", "endpoint": "half-life", "result": "> 60 min"}
{"SMILES": "O=C(CN1CCN(c2ccc(Cl)cc2)CC1)Nc1ccc(C(=O)C=Cc2ccco2)cc1", "tested on": "MCF-10A", "test": "cell growth or viability, MTT", "conditions": "50 µM, 96 h", "endpoint": "viability", "result": "90%"}
{"SMILES": "CNS(=O)(=O)c1ccc(Nc2ncc3cc(Cl)c(=O)n(C4CCCC4)c3n2)c(C)c1", "tested on": "MDCK", "test system": "Caco-2", "conditions": "1 µM, 2 h, pH 7.4", "endpoint": "Papp A→B", "result": "3.6 ×10⁻⁶ cm/s"}
{"SMILES": "O=c1c2c([nH]c3cccc(Oc4ccc(OC(F)(F)F)cc4)c13)CCCC2", "test": "metabolic stability", "test system": "mouse, liver microsomes", "conditions": "1 µM, pH 7.4", "endpoint": "half-life", "result": "11.9 min"}
{"SMILES": "COc1ccc(N2CCN(CC(=O)Nc3ccc(C4=NN(C(C)=O)C(c5cc(OC)c(OC)c(OC)c5)C4)cc3)CC2)cc1 (stereo not shown)", "tested on": "MCF-10A", "test": "cell growth or viability, MTT", "conditions": "50 µM, 96 h", "endpoint": "viability", "result": "91%"}
{"SMILES": "Cc1cc(S(=O)(=O)N[C@H]2CC[C@H](CN3CCN(c4ccc(C5CCC(=O)NC5=O)c(Cl)c4)CC3)CC2)ccc1Nc1ncc(C(F)(F)F)c(N2CCC[C@](C)(O)C2)n1 (stereo partly shown)", "tested on": "MDCK", "test system": "Caco-2", "conditions": "1 µM, 2 h, pH 7.4", "endpoint": "Papp A→B", "result": "1.3 ×10⁻⁶ cm/s"}
{"SMILES": "CCCN(CCC)CCNc1ccc2c(=O)c3c([nH]c2c1)CCCC3", "test": "metabolic stability", "test system": "mouse, liver microsomes", "conditions": "1 µM, pH 7.4", "endpoint": "half-life", "result": "16.9 min"}
{"SMILES": "COc1ccc(C2CC(c3ccc(NC(=O)CN4CCN(c5ccc(OC)cc5)CC4)cc3)=NN2C(C)=O)cc1 (stereo not shown)", "tested on": "MCF-10A", "test": "cell growth or viability, MTT", "conditions": "50 µM, 96 h", "endpoint": "viability", "result": "92%"}
{"SMILES": "Nc1nc(S)nc(O)c1N=Cc1cn(-c2ccccc2)nc1-c1ccccc1", "tested on": "MCF-10A", "test": "cell growth or viability", "conditions": "48 h", "endpoint": "CC50", "result": "> 30 µM"}
{"SMILES": "Cc1cc(S(=O)(=O)NC2CC(N3CC[C@@H](OC4CN(c5cccc6c5n(C)c(=O)n6C5CCC(=O)NC5=O)C4)[C@H](F)C3)C2)ccc1Nc1ncc(C(F)(F)F)c(N2CCC[C@](C)(O)C2)n1 (stereo partly shown)", "tested on": "MDCK", "test system": "Caco-2", "conditions": "1 µM, 2 h, pH 7.4", "endpoint": "Papp A→B", "result": "0.9 ×10⁻⁶ cm/s"}
{"SMILES": "COc1ccc(N2CCN(CC(=O)Nc3ccc(C(=O)C=Cc4ccc(Cl)cc4Cl)cc3)CC2)cc1", "tested on": "MCF-10A", "test": "cell growth or viability, MTT", "conditions": "50 µM, 96 h", "endpoint": "viability", "result": "86%"}
